Legend:
Settings in all cases: stereoisomer not certain
[1] = target: OR4D6 (Homo sapiens) (UniProt Q8NGJ1)
In short: (§1)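 Each entry records the cell line, G-protein, co-transfected protein and tags used. Methods varied with the source, often transient luciferase assays in mammalian cell lines. A receptor–molecule pair is called responsive (active) if the original authors judged its signal statistically different from baseline and non-responsive (inactive) otherwise.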

[2] = test system: OR4D6
In short: as §1

[3] = target: OR4D9 (Homo sapiens) (UniProt Q8NGE8)
Sequence of OR4D9 (Homo sapiens) (Q8NGE8 whole entry): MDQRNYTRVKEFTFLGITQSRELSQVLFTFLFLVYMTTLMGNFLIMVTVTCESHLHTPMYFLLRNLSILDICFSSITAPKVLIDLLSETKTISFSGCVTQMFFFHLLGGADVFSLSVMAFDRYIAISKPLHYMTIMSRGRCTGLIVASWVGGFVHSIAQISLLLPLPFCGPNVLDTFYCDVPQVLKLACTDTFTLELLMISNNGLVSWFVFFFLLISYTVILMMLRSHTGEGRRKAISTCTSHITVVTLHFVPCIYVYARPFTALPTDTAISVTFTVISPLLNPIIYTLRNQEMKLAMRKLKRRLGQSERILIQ
In short: as §1

[4] = target: OR4E2 (Homo sapiens) (UniProt Q8NGC2)
Sequence of OR4E2 (Homo sapiens) (Q8NGC2 whole entry): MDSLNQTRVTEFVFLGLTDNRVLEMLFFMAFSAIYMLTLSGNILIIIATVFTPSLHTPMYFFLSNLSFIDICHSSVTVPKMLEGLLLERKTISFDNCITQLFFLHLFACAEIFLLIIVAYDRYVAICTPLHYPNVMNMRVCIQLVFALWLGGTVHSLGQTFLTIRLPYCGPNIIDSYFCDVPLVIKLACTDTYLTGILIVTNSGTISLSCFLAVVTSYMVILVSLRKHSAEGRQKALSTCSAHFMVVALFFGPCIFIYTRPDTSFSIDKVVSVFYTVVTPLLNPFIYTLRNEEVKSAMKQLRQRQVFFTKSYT
In short: as §1

[5] = test system: OR4E2 A119T
Sequence of OR4E2 A119T (as listed by the source, stated change not applied): as the sequence (Q8NGC2 whole entry) above, with V118M, A119T, Q234R counted along it
In short: as §1

[6] = test system: OR4E2
Sequence of OR4E2 (as listed by the source): as the sequence (Q8NGC2 whole entry) above, with V118M, Q234R counted along it
In short: as §1

[7] = target: OR4F15 (Homo sapiens) (UniProt Q8NGB8)
Sequence of OR4F15 (Homo sapiens) (Q8NGB8 whole entry): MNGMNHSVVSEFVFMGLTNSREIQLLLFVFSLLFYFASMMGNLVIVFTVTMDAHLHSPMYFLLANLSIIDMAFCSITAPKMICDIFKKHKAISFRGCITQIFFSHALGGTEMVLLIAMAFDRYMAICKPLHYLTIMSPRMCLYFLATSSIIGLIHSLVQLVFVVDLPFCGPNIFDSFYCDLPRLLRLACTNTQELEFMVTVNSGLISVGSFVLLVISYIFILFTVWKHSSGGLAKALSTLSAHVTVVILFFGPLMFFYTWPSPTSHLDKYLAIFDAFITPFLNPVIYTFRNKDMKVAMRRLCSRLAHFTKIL
In short: as §1

[8] = target: OR4F17 (Homo sapiens) (UniProt Q8NGA8)
Sequence of OR4F17 (Homo sapiens) (Q8NGA8 whole entry): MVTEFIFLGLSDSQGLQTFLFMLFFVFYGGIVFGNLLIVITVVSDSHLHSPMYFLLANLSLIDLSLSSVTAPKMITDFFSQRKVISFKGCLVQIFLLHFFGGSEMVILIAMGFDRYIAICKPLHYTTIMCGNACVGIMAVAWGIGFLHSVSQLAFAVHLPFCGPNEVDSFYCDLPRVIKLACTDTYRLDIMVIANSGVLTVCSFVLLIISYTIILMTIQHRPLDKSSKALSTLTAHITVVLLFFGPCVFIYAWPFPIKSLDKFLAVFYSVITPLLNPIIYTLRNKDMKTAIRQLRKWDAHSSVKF
In short: as §1

[9] = target: OR4F21 (Homo sapiens) (UniProt O95013)
Sequence of OR4F21 (Homo sapiens) (O95013 whole entry): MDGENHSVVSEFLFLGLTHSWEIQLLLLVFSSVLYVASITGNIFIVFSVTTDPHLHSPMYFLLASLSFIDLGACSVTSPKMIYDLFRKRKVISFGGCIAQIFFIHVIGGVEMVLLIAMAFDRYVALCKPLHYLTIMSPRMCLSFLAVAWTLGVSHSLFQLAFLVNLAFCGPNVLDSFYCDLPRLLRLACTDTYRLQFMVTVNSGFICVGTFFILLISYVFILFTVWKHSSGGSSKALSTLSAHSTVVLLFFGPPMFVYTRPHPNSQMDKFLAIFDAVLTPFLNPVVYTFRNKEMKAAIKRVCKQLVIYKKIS
In short: as §1

[10] = target: OR4F3 (Homo sapiens) (UniProt Q6IEY1)
Sequence of OR4F3 (Homo sapiens) (Q6IEY1 whole entry): as the sequence (O95013 whole entry) above, with F44L, I107V, K310R counted along it
In short: as §1

[11] = target: OR4F4 (Homo sapiens) (UniProt Q96R69)
Sequence of OR4F4 (Homo sapiens) (Q96R69 whole entry): as the sequence (Q8NGA8 whole entry) above, with G15E, R221C, Q293R counted along it
In short: as §1

[12] = target: OR4F5 (Homo sapiens) (UniProt Q8NH21)
Sequence of OR4F5 (Homo sapiens) (Q8NH21 whole entry): as the sequence (Q8NGA8 whole entry) above, with G15E, A141T, P160L counted along it
In short: as §1

[13] = test system: OR4F5 T141A Q293R
In short: as §1

[14] = target: OR4F6 (Homo sapiens) (UniProt Q8NGB9)
Sequence of OR4F6 (Homo sapiens) (Q8NGB9 whole entry): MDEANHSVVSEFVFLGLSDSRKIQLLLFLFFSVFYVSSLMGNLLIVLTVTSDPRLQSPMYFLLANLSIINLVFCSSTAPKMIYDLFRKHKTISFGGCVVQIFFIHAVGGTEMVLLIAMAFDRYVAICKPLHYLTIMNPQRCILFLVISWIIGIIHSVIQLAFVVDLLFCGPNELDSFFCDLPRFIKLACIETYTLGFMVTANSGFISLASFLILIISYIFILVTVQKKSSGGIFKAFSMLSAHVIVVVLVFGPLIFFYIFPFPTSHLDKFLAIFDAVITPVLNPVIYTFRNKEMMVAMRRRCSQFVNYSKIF
In short: as §1

[15] = target: OR4K1 (Homo sapiens) (UniProt Q8NGD4)
Sequence of OR4K1 (Homo sapiens) (Q8NGD4 whole entry): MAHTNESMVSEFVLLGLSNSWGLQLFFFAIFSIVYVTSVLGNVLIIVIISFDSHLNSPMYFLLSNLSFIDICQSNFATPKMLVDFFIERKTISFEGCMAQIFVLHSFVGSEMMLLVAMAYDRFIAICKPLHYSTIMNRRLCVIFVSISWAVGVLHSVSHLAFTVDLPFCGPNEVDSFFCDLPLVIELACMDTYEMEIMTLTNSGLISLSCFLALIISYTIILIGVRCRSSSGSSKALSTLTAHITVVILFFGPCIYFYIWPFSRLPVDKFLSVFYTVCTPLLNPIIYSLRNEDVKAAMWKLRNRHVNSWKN
In short: as §1

[16] = test system: OR4K1 R304H
Sequence of OR4K1 R304H (as listed by the source, stated change not applied): as the sequence (Q8NGD4 whole entry) above, with R304H counted along it
In short: as §1

[17] = target: OR4K13 (Homo sapiens) (UniProt Q8NH42)
Sequence of OR4K13 (Homo sapiens) (Q8NH42 whole entry): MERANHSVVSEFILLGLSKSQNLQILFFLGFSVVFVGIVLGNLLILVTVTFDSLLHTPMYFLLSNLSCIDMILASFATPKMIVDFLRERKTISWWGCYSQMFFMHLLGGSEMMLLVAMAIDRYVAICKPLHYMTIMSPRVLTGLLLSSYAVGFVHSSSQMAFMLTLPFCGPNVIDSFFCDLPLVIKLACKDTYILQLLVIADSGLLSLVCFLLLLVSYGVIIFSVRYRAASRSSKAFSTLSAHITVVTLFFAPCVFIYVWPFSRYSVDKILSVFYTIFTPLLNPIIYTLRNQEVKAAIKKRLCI
In short: as §1

[18] = target: OR4K14 (Homo sapiens) (UniProt Q8NGD5)
Sequence of OR4K14 (Homo sapiens) (Q8NGD5 whole entry): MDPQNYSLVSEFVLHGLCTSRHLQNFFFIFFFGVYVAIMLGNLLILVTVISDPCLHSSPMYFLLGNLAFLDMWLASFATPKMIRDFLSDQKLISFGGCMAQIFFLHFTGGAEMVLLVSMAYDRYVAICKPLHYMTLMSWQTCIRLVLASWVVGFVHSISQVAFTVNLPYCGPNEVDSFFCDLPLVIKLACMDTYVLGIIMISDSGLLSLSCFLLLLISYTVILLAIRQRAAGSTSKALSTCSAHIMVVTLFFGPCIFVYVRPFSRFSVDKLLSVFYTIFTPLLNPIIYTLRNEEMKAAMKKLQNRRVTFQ
In short: as §1

[19] = target: OR4E1 (Homo sapiens) (UniProt P0C645)
Sequence of OR4E1 (Homo sapiens) (P0C645 whole entry): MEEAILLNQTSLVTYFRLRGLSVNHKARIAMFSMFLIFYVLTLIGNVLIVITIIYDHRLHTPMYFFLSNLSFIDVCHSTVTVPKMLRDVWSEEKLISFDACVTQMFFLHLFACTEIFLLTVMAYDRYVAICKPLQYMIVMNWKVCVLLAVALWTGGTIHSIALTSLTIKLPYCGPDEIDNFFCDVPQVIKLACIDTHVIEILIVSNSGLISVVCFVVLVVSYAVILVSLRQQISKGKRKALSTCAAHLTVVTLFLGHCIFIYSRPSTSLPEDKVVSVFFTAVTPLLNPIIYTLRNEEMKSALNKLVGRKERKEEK
In short: as §1

[20] = target: OR4K15 (Homo sapiens) (UniProt Q8NH41)
Sequence of OR4K15 (Homo sapiens) (Q8NH41 whole entry): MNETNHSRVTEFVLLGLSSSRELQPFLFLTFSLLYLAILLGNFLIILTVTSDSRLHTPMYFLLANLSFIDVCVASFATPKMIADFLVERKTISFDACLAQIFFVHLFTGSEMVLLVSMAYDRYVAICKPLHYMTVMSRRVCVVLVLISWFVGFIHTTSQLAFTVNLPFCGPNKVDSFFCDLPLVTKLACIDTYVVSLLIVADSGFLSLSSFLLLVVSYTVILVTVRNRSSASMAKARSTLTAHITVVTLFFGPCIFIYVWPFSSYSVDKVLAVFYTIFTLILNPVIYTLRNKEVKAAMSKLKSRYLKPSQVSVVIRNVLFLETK
In short: as §1

Measured: odorant receptor agonist call

Sequence of OR4D6 (Homo sapiens) (Q8NGJ1 whole entry): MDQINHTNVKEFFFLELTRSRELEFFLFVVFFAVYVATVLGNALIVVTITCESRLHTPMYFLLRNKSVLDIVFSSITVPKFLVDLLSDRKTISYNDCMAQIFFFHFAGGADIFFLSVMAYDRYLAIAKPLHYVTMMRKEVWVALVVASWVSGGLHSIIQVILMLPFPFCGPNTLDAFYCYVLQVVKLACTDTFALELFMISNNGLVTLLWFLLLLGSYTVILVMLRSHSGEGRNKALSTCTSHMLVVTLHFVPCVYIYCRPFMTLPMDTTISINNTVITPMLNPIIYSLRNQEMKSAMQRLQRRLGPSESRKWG
Sequence of OR4D6 (as listed by the source): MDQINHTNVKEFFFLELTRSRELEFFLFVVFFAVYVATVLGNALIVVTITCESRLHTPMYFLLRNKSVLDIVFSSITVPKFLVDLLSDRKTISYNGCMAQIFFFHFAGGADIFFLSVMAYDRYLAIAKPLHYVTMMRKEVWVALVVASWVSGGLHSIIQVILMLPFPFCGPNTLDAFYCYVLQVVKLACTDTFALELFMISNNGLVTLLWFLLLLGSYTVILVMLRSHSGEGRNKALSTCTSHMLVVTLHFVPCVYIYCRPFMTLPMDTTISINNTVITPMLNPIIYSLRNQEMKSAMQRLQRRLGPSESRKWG

C=CCOC(=O)Cc1ccccc1
not listed: [19] | [20]
inactive: all other assays above

Cc1c([N+](=O)[O-])c(C)c([N+](=O)[O-])c(C(C)(C)C)c1[N+](=O)[O-]
not listed: [2] | [5] | [6] | [13] | [16]
inactive: all other assays above

— the M2OR odorant receptor database
